# Measurements taken from ChEMBL document CHEMBL2046351, “Discovery of cyclic sulfone hydroxyethylamines as potent and selective β-site APP-cleaving enzyme 1 (BACE1) inhibitors: structure-based design and in vivo reduction of amyloid β-peptides” (J Med Chem, 2012).
# Legend:
# Cytochrome P450 3A4 = Cytochrome P450 3A4 (Homo sapiens, UniProt P08684); experiment: Inhibition of CYP3A4; format: ADME
# [1] = Oral bioavailability in C57BL/6 mouse at 60 umol/kg dosed in HS15/propylenglycol/citrate buffer, pH 4.75, 50 mM (10/5/85, v/v/v) by LC/MS/MS analysis; format: ADME, organism-based; conditions: in vivo
# Summary of the method: (§1)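 Oral gavage (10 mL/kg) to male C57BL/6 mice with iv reference segment (2 μmol/kg, NMP/blank plasma 10:90). Noncompartmental analysis of LC-MS/MS blood profiles, 1/Y weighting; %F = dose-normalized oral AUC / dose-normalized iv AUC × 100, assuming linear pharmacokinetics between doses.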
# [2] = AUC (0 to infinity) in C57BL/6 mouse at 6 umol/kg, po dosed in HS15/propylenglycol/citrate buffer, pH 4.75, 50 mM (10/5/85, v/v/v) by LC/MS/MS analysis; format: ADME, organism-based; design: dose 6 umol/kg, time infinity, route oral; conditions: plasma
# Summary of the method: (§2)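 Male C57BL/6 mice were dosed by oral gavage at 10 mL/kg. Blood was sampled at 0.25, 0.5, 1, 2, 4 and 6 h postdose, extracted by acetonitrile precipitation and quantified by LC-MS/MS (typical LLOQ 0.4 ng/mL). AUCinf was obtained by noncompartmental analysis of concentration–time profiles, weighting 1/Y, with at least three terminal log-linear points.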
# [3] = AUC (0 to infinity) in C57BL/6 mouse at 60 umol/kg, po dosed in HS15/propylenglycol/citrate buffer, pH 4.75, 50 mM (10/5/85, v/v/v) by LC/MS/MS analysis; format: ADME, organism-based; design: dose 60 umol/kg, route oral, time infinity; conditions: plasma; summary of the method: as §2
# Brain [4] = experiment: Drug uptake in C57BL/6 mouse brain at 6 umol/kg, po dosed in HS15/propylenglycol/citrate buffer, pH 4.75, 50 mM (10/5/85, v/v/v) measured 1 hr post dosing by LC/MS/MS analysis; format: ADME, organism-based; conditions: in vivo, pH 4.75, 1 h
# Summary of the method: (§3)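 Male C57BL/6 mice dosed by oral gavage, 10 mL/kg. Blood sampled 0.25, 0.5, 1, 2, 4, 6 h; brain at 1 and/or 4 h; n = 3 per time. Blood acetonitrile-precipitated, brain water-homogenized then precipitated; LC-MS/MS with weighted linear calibration.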
# [5] = Drug uptake in C57BL/6 mouse blood at 6 umol/kg, po dosed in HS15/propylenglycol/citrate buffer, pH 4.75, 50 mM (10/5/85, v/v/v) measured 1 hr post dosing by LC/MS/MS analysis; format: ADME, organism-based; conditions: read-out: Drug uptake; summary of the method: as §3
# [6] = Drug uptake in C57BL/6 mouse blood at 6 umol/kg, po dosed in HS15/propylenglycol/citrate buffer, pH 4.75, 50 mM (10/5/85, v/v/v) measured 4 hrs post dosing by LC/MS/MS analysis; format: ADME, organism-based; conditions: read-out: Drug uptake; summary of the method: as §3
# [7] = Ratio of drug uptake in brain to blood in C57BL/6 mouse at 6 umol/kg, po dosed in HS15/propylenglycol/citrate buffer, pH 4.75, 50 mM (10/5/85, v/v/v) measured 1 hr post dosing by LC/MS/MS analysis; format: ADME, organism-based
# Summary of the method: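 Male C57BL/6 mice received the dose by oral gavage at 10 mL/kg. Blood and brain were collected at 1 and/or 4 h postdose. Brain was homogenised in water, and both matrices were extracted by acetonitrile precipitation and quantified by LC-MS/MS. The ratio is mean brain (nmol/g) over mean blood (nmol/mL) concentration, n = 3.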
# Brain [8] = experiment: Drug uptake in C57BL/6 mouse brain at 60 umol/kg, po dosed in HS15/propylenglycol/citrate buffer, pH 4.75, 50 mM (10/5/85, v/v/v) measured 1 hr post dosing by LC/MS/MS analysis; format: ADME, organism-based; conditions: in vivo, pH 4.75, 1 h; summary of the method: as §3
# [9] = Drug uptake in C57BL/6 mouse blood at 60 umol/kg, po dosed in HS15/propylenglycol/citrate buffer, pH 4.75, 50 mM (10/5/85, v/v/v) measured 1 hr post dosing by LC/MS/MS analysis; format: ADME, organism-based; conditions: read-out: Drug uptake; summary of the method: as §3
# [10] = Drug uptake in C57BL/6 mouse blood at 60 umol/kg, po dosed in HS15/propylenglycol/citrate buffer, pH 4.75, 50 mM (10/5/85, v/v/v) measured 4 hrs post dosing by LC/MS/MS analysis; format: ADME, organism-based; conditions: read-out: Drug uptake; summary of the method: as §3
# [11] = AUC (0 to infinity) in C57BL/6 mouse at 6 umol/kg, po dosed in carboxymethyl cellulose 0.5% w/v in water/Tween 80 (99.5/0.5, v/v) by LC/MS/MS analysis; format: ADME, organism-based; design: dose 6 umol/kg, time infinity, route oral; conditions: in vivo; summary of the method: as §2
# [12] = Oral bioavailability in C57BL/6 mouse at 6 umol/kg dosed in carboxymethyl cellulose 0.5% w/v in water/Tween 80 (99.5/0.5, v/v) by LC/MS/MS analysis; format: ADME, organism-based; conditions: in vivo; summary of the method: as §1
# Brain [13] = experiment: Drug uptake in C57BL/6 mouse brain at 60 umol/kg, po dosed in carboxymethyl cellulose 0.5% w/v in water/Tween 80 (99.5/0.5, v/v) measured 1 hr post dosing by LC/MS/MS analysis; format: ADME, organism-based; conditions: in vivo; summary of the method: as §3
# Brain [14] = experiment: Drug uptake in C57BL/6 mouse brain at 60 umol/kg, po dosed in carboxymethyl cellulose 0.5% w/v in water/Tween 80 (99.5/0.5, v/v) measured 4 hrs post dosing by LC/MS/MS analysis; format: ADME, organism-based; conditions: in vivo; summary of the method: as §3
# [15] = Ratio of drug uptake in brain to blood in C57BL/6 mouse at 60 umol/kg, po dosed in carboxymethyl cellulose 0.5% w/v in water/Tween 80 (99.5/0.5, v/v) measured 4 hrs post dosing by LC/MS/MS analysis; format: ADME, organism-based; summary of the method: as §3
# Brain [16] = experiment: Drug uptake in C57BL/6 mouse brain at 2 umol/kg, iv dosed in N-methyl pyrrolidone/blank plasma (10:90 v/v) measured 1 hr post dosing by LC/MS/MS analysis; format: ADME, organism-based; conditions: in vivo
# Summary of the method: (§4)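 Male C57BL/6 mice, saphenous vein injection under light anesthesia, 5 mL/kg. Blood at 5, 30 min and 1, 2, 4, 6, 8 h; brain at 5 min, 1, 4, 8 h; n = 3/time. LC-MS/MS after acetonitrile precipitation (brain water-homogenized). Noncompartmental analysis, 1/Y weighting, terminal slope from ≥3 points.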
# Brain [17] = experiment: Drug uptake in C57BL/6 mouse brain at 2 umol/kg, iv dosed in N-methyl pyrrolidone/blank plasma (10:90 v/v) measured 4 hrs post dosing by LC/MS/MS analysis; format: ADME, organism-based; conditions: in vivo; summary of the method: as §4
# [18] = Drug uptake in C57BL/6 mouse blood at 2 umol/kg, iv dosed in N-methyl pyrrolidone/blank plasma (10:90 v/v) measured 4 hrs post dosing by LC/MS/MS analysis; format: ADME, organism-based; conditions: read-out: Drug uptake; summary of the method: as §4
# [19] = Ratio of drug uptake in brain to blood in C57BL/6 mouse at 2 umol/kg, iv dosed in N-methyl pyrrolidone/blank plasma (10:90 v/v) measured 1 hr post dosing by LC/MS/MS analysis; format: ADME, organism-based; summary of the method: as §4
# [20] = Drug uptake in C57BL/6 mouse blood at 6 umol/kg, po dosed in carboxymethyl cellulose 0.5% w/v in water/Tween 80 (99.5/0.5, v/v) measured 4 hrs post dosing by LC/MS/MS analysis; format: ADME, organism-based; conditions: read-out: Drug uptake; summary of the method: as §3
# [21] = Ratio of drug uptake in brain to blood in C57BL/6 mouse at 6 umol/kg, po dosed in carboxymethyl cellulose 0.5% w/v in water/Tween 80 (99.5/0.5, v/v) measured 1 hr post dosing by LC/MS/MS analysis; format: ADME, organism-based; summary of the method: as §3
# Beta-secretase 1 = Beta-secretase 1 (Homo sapiens, UniProt P56817)
# Sequence of Beta-secretase 1 (P56817 whole entry): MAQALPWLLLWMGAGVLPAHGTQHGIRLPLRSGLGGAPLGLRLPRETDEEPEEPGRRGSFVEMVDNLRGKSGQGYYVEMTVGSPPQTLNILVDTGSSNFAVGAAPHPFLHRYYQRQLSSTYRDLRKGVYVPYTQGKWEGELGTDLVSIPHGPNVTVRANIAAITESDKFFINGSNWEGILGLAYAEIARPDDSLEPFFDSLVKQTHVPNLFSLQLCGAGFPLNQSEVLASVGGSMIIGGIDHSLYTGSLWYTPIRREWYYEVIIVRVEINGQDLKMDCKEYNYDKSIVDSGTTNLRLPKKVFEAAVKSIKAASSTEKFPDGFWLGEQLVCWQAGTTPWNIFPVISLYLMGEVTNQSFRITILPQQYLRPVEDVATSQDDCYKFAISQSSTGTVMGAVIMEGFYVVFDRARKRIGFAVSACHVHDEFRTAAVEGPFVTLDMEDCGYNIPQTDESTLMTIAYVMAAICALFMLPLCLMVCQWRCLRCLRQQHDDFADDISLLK
# Sequence of Cytochrome P450 3A4 (P08684 whole entry): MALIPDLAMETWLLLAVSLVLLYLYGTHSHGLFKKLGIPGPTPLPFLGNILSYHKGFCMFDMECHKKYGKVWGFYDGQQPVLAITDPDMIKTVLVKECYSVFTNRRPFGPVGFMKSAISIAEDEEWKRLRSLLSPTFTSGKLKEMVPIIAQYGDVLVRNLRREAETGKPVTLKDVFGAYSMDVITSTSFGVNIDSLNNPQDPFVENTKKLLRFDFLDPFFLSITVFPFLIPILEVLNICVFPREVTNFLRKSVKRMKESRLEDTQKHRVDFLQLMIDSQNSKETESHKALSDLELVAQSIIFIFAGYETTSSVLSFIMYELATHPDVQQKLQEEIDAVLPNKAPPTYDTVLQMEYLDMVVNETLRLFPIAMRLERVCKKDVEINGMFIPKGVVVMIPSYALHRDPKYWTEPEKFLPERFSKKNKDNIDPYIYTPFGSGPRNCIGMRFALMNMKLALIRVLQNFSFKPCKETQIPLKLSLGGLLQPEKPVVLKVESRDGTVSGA
smiles,measurement,setting,value
CC(C)(C)c1cccc(CN[C@H]2CS(=O)(=O)C[C@@H](Cc3cc(F)c(N)c(OC(C(F)(F)F)C(F)(F)F)c3)[C@@H]2O)c1,IC50,Cytochrome P450 3A4,300 nM
same,bioavailability,[1],33%
same,AUC(0-inf),[2],0.398 µM·h
same,AUC(0-inf),[3],4.07 µM·h
same,Drug uptake,Brain [4],0.02 nmol/g
same,concentration at 1 h,[5],60 nM
same,concentration at 4 h,[6],30 nM
same,Kp at 1 h,[7],0.3
same,Drug uptake,Brain [8],0.23 nmol/g
same,concentration at 1 h,[9],470 nM
same,concentration at 4 h,[10],190 nM
CC(C)(C)c1cccc(CN[C@H]2CS(=O)(=O)C[C@@H](Cc3cc(F)c(N)c(OCC(F)(F)F)c3)[C@@H]2O)c1,AUC(0-inf),[11],0.466 µM·h
same,bioavailability,[12],52%
same,Drug uptake,Brain [13],1.19 nmol/g
same,Drug uptake,Brain [14],0.55 nmol/g
same,Kp at 4 h,[15],0.3
same,Drug uptake,Brain [16],0.11 nmol/g
same,Drug uptake,Brain [17],0.01 nmol/g
same,concentration at 4 h,[18],10 nM
same,Kp at 1 h,[19],1.8
same,concentration at 4 h,[20],10 nM
same,Kp at 1 h,[21],2.7
same,IC50,Beta-secretase 1,6 nM
